Assay results: ChEMBL document CHEMBL1795305, “Sorafenib derivatives induce apoptosis through inhibition of STAT3 independent of Raf” (Eur J Med Chem, 2011)
pIC50: −log10 of the molar value. Activity calls are given as the source filed them. No cut-off for these calls is given here.

Columns and labels:
[1] = Cytotoxicity against human PLC/PRF/5 cells assessed as growth inhibition; type: functional, cell-based
[2] = target: RAF proto-oncogene serine/threonine-protein kinase (Homo sapiens) (UniProt P04049); assay: Inhibition of raf kinase in human PLC/PRF/5 cell lysate at 10 uM after 24 hrs
[3] = target: Signal transducer and activator of transcription 3 (Homo sapiens) (UniProt P40763); assay: Inhibition of IL6-induced STAT3 phosphorylation in human PLC/PRF/5 cells at 10 uM after 24 hrs by ELISA; type: cell-based
How it was run: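 PLC5 cells pre-treated with IL-6 1 ng/mL, then exposed to compound at 10 µM for 24 h; lysates incubated on antibody-coated plate capturing phospho- and non-phospho-STAT3; phospho-STAT3 detected by absorbance at 450 nm; mean ± SD, N = 3.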

[4] = target: Signal transducer and activator of transcription 3 (Homo sapiens) (UniProt P40763); assay: Inhibition of STAT3-mediated cyclin D1 protein expression in human PLC/PRF/5 cells at 5 to 10 uM after 24 hrs by Western blot analysis; type: cell-based
How it was run: (§1)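 PLC5 cells in FBS-containing medium treated 24 h at 5 and 10 µM; whole-cell lysates immunoblotted for phospho-STAT3, total STAT3, cyclin D1 and survivin.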

[5] = target: Signal transducer and activator of transcription 3 (Homo sapiens) (UniProt P40763); assay: Inhibition of STAT3-mediated survivin expression in human PLC/PRF/5 cells at 5 to 10 uM after 24 hrs by Western blot analysis; type: cell-based; how it was run: as §1
PLC-PRF-5 [6] = assay: Induction of apoptosis in human PLC/PRF/5 at 5 to 10 uM by flow cytometry; type: functional
How it was run: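 PLC5 cells treated 24 h at 5 and 10 µM; trypsinized, washed in PBS, stained with propidium iodide 30 min at 37 °C in the dark; apoptotic fraction read as sub-G1 population by flow cytometry; triplicate experiments.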

PLC-PRF-5 [7] = assay: Induction of apoptosis in human PLC/PRF/5 cells assessed as DNA fragmentation at 5 to 10 uM by ELISA; type: functional, cell-based
How it was run: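 PLC5 cells treated 24 h at 5 and 10 µM in culture; cell death quantified as DNA fragmentation by ELISA kit following manufacturer's standard protocol.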

[8] = target: RAF proto-oncogene serine/threonine-protein kinase (Homo sapiens) (UniProt P04049); details: 5 uM

Chain of Signal transducer and activator of transcription 3 (Homo sapiens) (P40763 whole entry): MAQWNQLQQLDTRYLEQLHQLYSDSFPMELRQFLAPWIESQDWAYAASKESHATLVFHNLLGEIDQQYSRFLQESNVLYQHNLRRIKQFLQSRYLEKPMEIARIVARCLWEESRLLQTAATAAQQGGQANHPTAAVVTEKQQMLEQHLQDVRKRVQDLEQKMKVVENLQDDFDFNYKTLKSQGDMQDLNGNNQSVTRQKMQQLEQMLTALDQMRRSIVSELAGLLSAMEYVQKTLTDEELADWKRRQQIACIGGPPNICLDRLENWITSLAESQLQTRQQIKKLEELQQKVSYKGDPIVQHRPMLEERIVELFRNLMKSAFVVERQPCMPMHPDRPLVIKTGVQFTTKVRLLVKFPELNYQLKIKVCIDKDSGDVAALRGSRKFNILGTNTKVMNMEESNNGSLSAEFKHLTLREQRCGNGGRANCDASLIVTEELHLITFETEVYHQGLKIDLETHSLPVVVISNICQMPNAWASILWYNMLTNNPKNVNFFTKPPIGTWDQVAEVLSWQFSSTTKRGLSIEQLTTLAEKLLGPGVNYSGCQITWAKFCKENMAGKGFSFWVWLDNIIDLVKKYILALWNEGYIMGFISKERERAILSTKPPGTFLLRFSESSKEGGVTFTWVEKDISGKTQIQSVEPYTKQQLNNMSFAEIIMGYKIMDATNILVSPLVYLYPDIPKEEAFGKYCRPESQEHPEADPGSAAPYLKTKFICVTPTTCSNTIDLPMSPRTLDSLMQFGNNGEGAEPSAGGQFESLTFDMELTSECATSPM

Compound | pIC50 ([1]; Homo sapiens, PLC-PRF-5) | other results
O=[N+]([O-])c1cc(C(F)(F)F)ccc1S(=O)(=O)Nc1ccc(Oc2ccnc3c([N+](=O)[O-])cccc23)cc1 | < 4.40 | –
CNC(=O)c1cc(Oc2ccc(NC(=O)c3ccc(C(F)(F)F)cc3)cc2)ccn1 | < 4.40 | –
CNC(=O)c1cc(Oc2ccc(NS(=O)(=O)c3ccccc3)cc2)ccn1 | < 4.40 | –
CNC(=O)c1cc(Oc2ccc(NC(=O)c3cc(C(F)(F)F)ccc3F)cc2)ccn1 | < 4.40 | –
CNC(=O)c1cc(Oc2ccc(NC(=O)c3cc(C(F)(F)F)cc(C(F)(F)F)c3)cc2)ccn1 | < 4.40 | –
Nc1cccc2c(Oc3cccc(NC(=O)c4cc(C(F)(F)F)cc(C(F)(F)F)c4)c3)ccnc12 | 4.72 | –
O=C(Nc1ccc(Oc2ccnc3c([N+](=O)[O-])cccc23)cc1)c1cc(C(F)(F)F)cc(C(F)(F)F)c1 | < 4.40 | –
CNC(=O)c1cc(Oc2ccc(NS(=O)(=O)c3ccc(C(F)(F)F)cc3Br)cc2)ccn1 | < 4.40 | –
O=C(Nc1ccc(Oc2ccnc3c([N+](=O)[O-])cccc23)cc1)c1cc(C(F)(F)F)ccc1F | < 4.40 | –
CNC(=O)c1cc(Oc2ccc(NS(=O)(=O)c3ccc([N+](=O)[O-])cc3)cc2)ccn1 | < 4.40 | –
O=C(Nc1cccc(Oc2ccnc3c([N+](=O)[O-])cccc23)c1)c1cc(C(F)(F)F)cc(C(F)(F)F)c1 | < 4.40 | –
CNC(=O)c1cc(Oc2ccc(NS(=O)(=O)c3ccccc3[N+](=O)[O-])cc2)ccn1 | < 4.40 | –
SC-1 [listing 1 of 2 here] | – | inhibition [2]: inactive; inhibition [3]: Active; inhibition [4]: Active; inhibition [5]: Active; Activity (PLC-PRF-5 [6]): Active; Activity (PLC-PRF-5 [7]): Active
Cc1cc(Oc2ccnc3c(N)cccc23)ccc1NC(=O)c1cc(C(F)(F)F)cc(C(F)(F)F)c1 | 4.60 | –
O=[N+]([O-])c1cccc2c(Oc3ccc(NS(=O)(=O)c4ccc(C(F)(F)F)cc4Br)cc3)ccnc12 | < 4.40 | –
CNC(=O)c1cc(Oc2ccc(NC(=O)Nc3ccc(Cl)c(C(F)(F)F)c3)cc2)ccn1 [SORAFENIB] | 5.08 | inhibition [8]: 50%
SC-1 [listing 2 of 2 here] | – | pIC50 ([1]; plc-prf-5): 5.12
O=C(Nc1ccc(Oc2ccnc3ccccc23)cc1)c1cc(C(F)(F)F)cc(C(F)(F)F)c1 | 4.80 | –
O=S(=O)(Nc1ccc(Oc2ccnc3ccccc23)cc1)c1ccc(C(F)(F)F)cc1Br | < 4.40 | –
CC(=O)Nc1cccc2c(Oc3ccc(NC(=O)c4cc(C(F)(F)F)cc(C(F)(F)F)c4)c(C)c3)ccnc12 | < 4.40 | –
O=C(Nc1ccc(Oc2ccnc3ccccc23)cc1)c1cc(C(F)(F)F)ccc1F | 4.68 | –
CNC(=O)c1cc(Oc2ccc(NS(=O)(=O)c3ccc4ccccc4c3)cc2)ccn1 | < 4.40 | –
CNC(=O)c1cc(Oc2ccc(NS(=O)(=O)c3ccc(C(C)(C)C)cc3)cc2)ccn1 | < 4.40 | –
O=[N+]([O-])c1cc(C(F)(F)F)ccc1S(=O)(=O)Nc1ccc(Oc2ccnc3ccccc23)cc1 | < 4.40 | inhibition [4]: inactive; inhibition [5]: inactive
CNC(=O)c1cc(Oc2ccc(NS(=O)(=O)c3ccc(F)cc3)cc2)ccn1 | < 4.40 | –
Cc1cc(Oc2ccnc3c([N+](=O)[O-])cccc23)ccc1NC(=O)c1cc(C(F)(F)F)cc(C(F)(F)F)c1 | < 4.40 | –
CC(=O)Nc1cccc2c(Oc3cccc(NC(=O)c4cc(C(F)(F)F)cc(C(F)(F)F)c4)c3)ccnc12 | 4.97 | –
